Source: PubChem BioAssay
HDAC3 inhib: HDAC3 deacetylase inhibitors, primary screen, biochemical, fluorescence, cell-free homogeneous | inhibition, % at 8.3 µM | recombinant HDAC3, fluorogenic peptide/trypsin coupled | 0.15% of 320,000 active | Histone deacetylase 3 (Homo sapiens), O15379; in the data active = inhibition above about 26%, passing the limit was not always enough
Target sequence (O15379 whole entry, looked up): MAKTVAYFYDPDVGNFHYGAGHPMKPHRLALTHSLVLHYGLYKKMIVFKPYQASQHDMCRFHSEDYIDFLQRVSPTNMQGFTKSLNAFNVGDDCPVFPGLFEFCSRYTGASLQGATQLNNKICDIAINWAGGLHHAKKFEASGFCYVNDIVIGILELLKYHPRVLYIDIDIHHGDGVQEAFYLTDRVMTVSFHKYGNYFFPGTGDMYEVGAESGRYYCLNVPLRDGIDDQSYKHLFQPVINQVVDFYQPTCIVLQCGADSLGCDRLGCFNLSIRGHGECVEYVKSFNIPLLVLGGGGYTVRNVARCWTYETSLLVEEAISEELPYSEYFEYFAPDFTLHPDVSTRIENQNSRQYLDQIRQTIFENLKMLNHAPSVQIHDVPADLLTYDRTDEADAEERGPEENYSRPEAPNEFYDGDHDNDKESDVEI
PolyA inhibitor: polyadenylation inhibitors in yeast reporter cells, primary screen, luminescence, S. cerevisiae. S. cerevisiae SKY197-pL101 polyadenylation reporter, beta-gal luminescence; efflux-impaired pdr1/pdr3 knockout yeast; score 100 = 6 SD above DMSO. activity score, % at 12 µM. 0.02% of 300,000 active;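 active = lowest replicate activity score at least 50, where 100 means six control SD above control mean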;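 also: yeast exposed to compound for 9 h at 30 °C; higher score means more reporter readthrough which indicates perturbed polyadenylation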
Efflux pump inh: inhibitors of Candida efflux pumps in yeast, primary screen, S. cerevisiae, Nile Red, multiplex; S. cerevisiae Candida pump triplex; inhibition, % at 10 µM; 0.44% of 330,000 active; AID 485275, 2010;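 active = plate passing quality check with inhibition over a set limit, or well fluorescence over plate mean plus 4 SD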;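 also: Nile Red retained in pooled yeast measured as flow cytometry median fluorescence; higher means more Nile Red kept so more efflux inhibition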
AI-2 QS mod: Vibrio harveyi AI-2 quorum sensing modulators, primary screen, JMH597 strain, luminescence/OD600 ratio. AID 2094, 2009. activity change, % at 7.5 µM. Vibrio harveyi JMH597 AI-2 luminescence/OD600 ratio, 9 h; active compounds read low; strain lacks LuxN and CqsS sensors; 0 = neutral-control median. 0.4% of 300,000 active; in the data active = activity change below about -75%, passing the limit was not always enough;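 also: luminescence divided by OD600 gain over 9 h not by final OD600 alone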
T cruzi inh: inhibitors of intracellular T. cruzi growth, primary screen, luminescence, NIH3T3 host cells. T. cruzi beta-gal in NIH3T3, 90 h. inhibition, % (test concentration not listed). 1.4% of 300,000 active. AID 1885, 2009;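 active = mean inhibition across valid replicates above about 55%, limit read from the data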;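 also: signal also drops with host cell toxicity which is not excluded here; higher percent means less beta-gal luminescence so fewer parasites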
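Assay system: NIH/3T3 fibroblasts plus reporter T. cruzi. Amount: NIH/3T3 cells, 5,000 per well. Buffer or medium: DMEM, 2% fetal bovine serum. Doses: compound pinned at 50 nL/well, DMSO. Schedule: ≥90 h infection period, 3 h prior cell attachment. Signal: luminescent β-galactosidase signal after 60 min lysis. Read-out: parasite load inhibition, %.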
A number is an active result. A selection: hits, their analogues and other compounds. The true share with any hit is near 2.2%.

Screening CN(Cc1nc2ccccc2c(=O)[nH]1)C(=O)C1CC(=O)N(c2cccc3ccccc23)C1 (stereo not drawn) returned HDAC3 inhib inactive and Efflux pump inh inactive.
Screening O=C(c1csc2c1CCCC2)n1cccn1 returned HDAC3 inhib 78.8, PolyA inhibitor inactive, Efflux pump inh inactive, AI-2 QS mod inactive and T cruzi inh inactive.
Screening O=C(c1ccc2c3c(cccc13)CC2)C1CCCN(Cc2cccnc2)C1 (stereo not drawn) returned HDAC3 inhib inactive, PolyA inhibitor inactive, Efflux pump inh inactive, AI-2 QS mod inactive and T cruzi inh 62.
`COc1ccc(C)c(-n2c(=O)n(Cc3ccccc3)c(=O)c3[nH]cnc32)c1` gave PolyA inhibitor inactive, Efflux pump inh inactive, AI-2 QS mod inactive and T cruzi inh inactive.
`O=C(NCCc1ccc(F)cc1)C(=O)NCC1CCCN1S(=O)(=O)c1cccs1` (stereo not drawn) gave HDAC3 inhib inactive, PolyA inhibitor inactive, Efflux pump inh inactive, AI-2 QS mod inactive and T cruzi inh inactive.
Screening COc1ccc(N2CCc3c(C)nc4c(OC)cc(OC)cc4c32)cc1 returned HDAC3 inhib inactive, PolyA inhibitor inactive, Efflux pump inh inactive, AI-2 QS mod inactive and T cruzi inh 73.
`O=C(Nc1cccc(S(=O)(=O)c2cccc(NC(=O)c3ccco3)c2)c1)c1ccco1` gave HDAC3 inhib inactive, PolyA inhibitor inconclusive, Efflux pump inh inactive, AI-2 QS mod inactive and T cruzi inh 55.0.
For CC(Oc1cccc(Cl)c1)C(=O)Nc1nc(-c2ccccn2)cs1 (stereo not drawn) the results were PolyA inhibitor inactive, Efflux pump inh inactive, AI-2 QS mod inactive and T cruzi inh 60.0.
`O=C(/C=C/c1ccc(Cl)cc1)NCc1cccs1` gave HDAC3 inhib inactive, PolyA inhibitor inactive, Efflux pump inh inactive, AI-2 QS mod inactive and T cruzi inh inactive.
O=C(Cn1cnc2cc([N+](=O)[O-])ccc2c1=O)NCCc1ccc(F)cc1 was read as HDAC3 inhib inactive, PolyA inhibitor inactive, Efflux pump inh inactive, AI-2 QS mod inactive and T cruzi inh inactive.
For Cc1ccc(-n2ncc(C(=O)Nc3cc(Cl)cc(Cl)c3)c2C2CCNCC2)cc1C the results were PolyA inhibitor inactive, AI-2 QS mod inactive and T cruzi inh 54.9.
`O=C(CCN1C(=O)C2C3CCC(C3)C2C1=O)OCC(=O)c1ccc(Cl)cc1` (stereo not drawn) gave HDAC3 inhib inactive, PolyA inhibitor inactive, Efflux pump inh inactive, AI-2 QS mod inactive and T cruzi inh inactive.
Cc1cc(C)c2c(N)c3cccc(C)c3nc2n1 was read as HDAC3 inhib inactive, PolyA inhibitor inactive, Efflux pump inh inactive, AI-2 QS mod inactive and T cruzi inh 58.
`CCC1(c2ccc(F)cc2)NC(=O)N(CC(=O)Nc2cc(S(=O)(=O)N(C)C)ccc2Cl)C1=O` (stereo not drawn) gave HDAC3 inhib inactive, PolyA inhibitor inactive, Efflux pump inh inactive, AI-2 QS mod inactive and T cruzi inh inactive.
`O=C(NCc1nc(-c2ccccc2)no1)c1cccs1` gave HDAC3 inhib inactive, PolyA inhibitor inactive, Efflux pump inh inactive, AI-2 QS mod -79 and T cruzi inh inactive.
`O=C(CCc1ccc(S(=O)(=O)NCc2ccccc2)cc1)NCC1CCCO1` (stereo not drawn) gave HDAC3 inhib inactive, PolyA inhibitor inactive, Efflux pump inh inactive, AI-2 QS mod inactive and T cruzi inh inactive.
For O=C1COc2ccc(C(=O)COC(=O)c3ccccc3F)cc2N1 the results were HDAC3 inhib inactive and Efflux pump inh inactive.
For NS(=O)(=O)c1ccc(CNC(=O)/C=C/c2ccco2)cc1 the results were HDAC3 inhib inactive, PolyA inhibitor inactive, Efflux pump inh inactive, AI-2 QS mod inactive and T cruzi inh inactive.
For COc1ccc(-n2nc3c(c2NC(=O)c2ccc4c(c2)OCO4)CS(=O)(=O)C3)cc1 the results were HDAC3 inhib inactive, PolyA inhibitor inactive, Efflux pump inh inactive, AI-2 QS mod inactive and T cruzi inh inactive.
Screening CCCCC(CCC(=O)O)(C(=O)OCC)c1csc(Nc2ccccc2)n1 (stereo not drawn) returned HDAC3 inhib inactive, PolyA inhibitor inactive, Efflux pump inh inactive, AI-2 QS mod inactive and T cruzi inh inactive.
